Legend:
[1] = system: F508del-CFTR in BHK cells; assay: HTS F508del-CFTR correction assay; format: cell-based, hamster; conditions: 24 h treatment
PARP3 = biological target: T1, PARP3 (Homo sapiens, UniProt Q9Y6F1); assay: PARP enzymatic assay; format: biochemical; conditions: for Inhibition of PARP3, mean (panel): 10 μM, 0 equals no inhibition, 100 total inhibition, N = 5 (Table 5); for IC50: read-out: IC50 PARP3, dose response 1 nM to 1 mM; for PARP3 inhibition at 1 μM: from dose response data
T1 sequence (Q9Y6F1 1-533): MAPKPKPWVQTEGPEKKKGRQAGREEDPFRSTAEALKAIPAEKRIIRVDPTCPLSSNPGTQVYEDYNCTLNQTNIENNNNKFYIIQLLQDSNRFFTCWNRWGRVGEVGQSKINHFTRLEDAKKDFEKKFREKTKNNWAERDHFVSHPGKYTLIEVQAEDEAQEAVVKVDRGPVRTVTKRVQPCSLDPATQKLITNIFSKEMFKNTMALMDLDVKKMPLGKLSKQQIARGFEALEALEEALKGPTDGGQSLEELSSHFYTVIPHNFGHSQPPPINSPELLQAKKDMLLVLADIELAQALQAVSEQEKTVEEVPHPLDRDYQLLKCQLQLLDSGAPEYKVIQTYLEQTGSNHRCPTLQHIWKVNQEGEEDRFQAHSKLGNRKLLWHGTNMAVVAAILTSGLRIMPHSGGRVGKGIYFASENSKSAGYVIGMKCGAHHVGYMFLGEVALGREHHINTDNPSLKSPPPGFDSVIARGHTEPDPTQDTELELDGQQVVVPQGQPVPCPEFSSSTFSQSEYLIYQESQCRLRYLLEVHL

PARP1 = PARP1 (Homo sapiens, UniProt P09874); assay: PARP enzymatic assay; format: biochemical; conditions: read-out: IC50 PARP1; dose response 1 nM to 1 mM
PARP16 = biological target: T2, PARP16 (Homo sapiens, UniProt Q8N5Y8); assay: Modified PARP enzymatic assay with IRE-1 as substrate, PARP16; format: biochemical; conditions: for PARP16 inhibition at 1 μM: from dose response data; for Selectivity: greater IC50 potency for PARP16 compared with PARP3: ratio of IC50 values, in vitro; for IC50: read-out: IC50 PARP16, dose response 1 nM to 1 mM
T2 sequence (Q8N5Y8 1-322): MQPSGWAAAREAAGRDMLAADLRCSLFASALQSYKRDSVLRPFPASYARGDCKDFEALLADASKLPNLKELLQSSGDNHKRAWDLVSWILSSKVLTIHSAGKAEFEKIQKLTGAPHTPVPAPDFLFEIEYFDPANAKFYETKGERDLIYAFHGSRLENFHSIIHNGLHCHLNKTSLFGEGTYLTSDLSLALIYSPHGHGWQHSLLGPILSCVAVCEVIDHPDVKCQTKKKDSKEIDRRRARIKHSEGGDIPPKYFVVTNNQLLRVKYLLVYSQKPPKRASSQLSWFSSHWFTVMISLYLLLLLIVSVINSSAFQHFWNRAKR

PARP2 = assay: PARP enzymatic assay, PARP2; format: biochemical; conditions: 10 μM; 0 equals no inhibition, 100 total inhibition; N = 5 (Table 5)
Method in brief: (§1)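 Commercial recombinant PARP2, PARP4, PARP-5a and PARP-5b were assayed with a chemiluminescent universal PARP kit on histone-coated strip wells, following the manufacturer's protocol. Anchored histones served as the ADP-ribosylation substrate. Inhibition was read as loss of chemiluminescent signal.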

TANKYRASE 2 = biological target: T3, TANKYRASE 2 (Homo sapiens, UniProt Q9H2K2); assay: PARP enzymatic assay, TANKYRASE 2; format: biochemical; conditions: 10 μM; 0 equals no inhibition, 100 total inhibition; N = 5 (Table 5)
T3 sequence (Q9H2K2 1-1166): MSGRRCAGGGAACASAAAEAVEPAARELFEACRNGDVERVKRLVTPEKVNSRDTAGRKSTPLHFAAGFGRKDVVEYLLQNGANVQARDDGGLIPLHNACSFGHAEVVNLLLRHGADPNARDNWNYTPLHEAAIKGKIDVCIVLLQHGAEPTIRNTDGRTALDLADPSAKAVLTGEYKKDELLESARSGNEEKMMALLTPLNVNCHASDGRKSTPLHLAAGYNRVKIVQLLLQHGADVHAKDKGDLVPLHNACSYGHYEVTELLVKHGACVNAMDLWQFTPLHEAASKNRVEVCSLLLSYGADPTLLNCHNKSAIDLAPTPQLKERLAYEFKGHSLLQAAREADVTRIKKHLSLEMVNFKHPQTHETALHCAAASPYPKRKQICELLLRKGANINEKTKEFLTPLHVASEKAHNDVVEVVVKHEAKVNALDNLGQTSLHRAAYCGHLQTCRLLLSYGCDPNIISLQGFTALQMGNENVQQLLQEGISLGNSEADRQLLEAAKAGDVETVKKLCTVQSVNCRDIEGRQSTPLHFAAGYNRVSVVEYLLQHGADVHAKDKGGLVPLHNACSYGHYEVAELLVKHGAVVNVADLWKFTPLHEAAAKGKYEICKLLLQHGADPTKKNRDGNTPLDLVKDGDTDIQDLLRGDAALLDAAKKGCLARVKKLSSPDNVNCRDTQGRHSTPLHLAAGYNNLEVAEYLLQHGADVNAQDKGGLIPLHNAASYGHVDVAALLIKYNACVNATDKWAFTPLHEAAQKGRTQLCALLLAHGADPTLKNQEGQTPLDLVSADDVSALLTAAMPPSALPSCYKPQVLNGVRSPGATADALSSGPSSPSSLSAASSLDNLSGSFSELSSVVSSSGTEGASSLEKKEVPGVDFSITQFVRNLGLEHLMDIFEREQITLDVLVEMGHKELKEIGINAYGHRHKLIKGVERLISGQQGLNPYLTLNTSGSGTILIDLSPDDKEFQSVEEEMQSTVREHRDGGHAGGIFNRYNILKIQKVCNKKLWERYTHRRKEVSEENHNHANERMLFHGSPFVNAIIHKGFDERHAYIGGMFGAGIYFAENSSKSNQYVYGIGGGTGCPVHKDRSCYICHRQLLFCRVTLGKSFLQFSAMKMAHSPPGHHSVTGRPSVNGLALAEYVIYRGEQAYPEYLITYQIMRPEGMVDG
Method in brief: (§2)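 Recombinant human PARP-5a (tankyrase 1) and PARP-5b (tankyrase 2) were obtained commercially. Inhibition was measured with a universal chemiluminescent PARP kit according to the manufacturer's protocol. Anchored histone proteins coated on strip wells served as the ADP-ribosylation substrate.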

[2] = system: F508del-CFTR in BHK cells; conditions: cited from earlier work
PARP5 = assay: PARP enzymatic assay, PARP5; format: biochemical; conditions: 10 μM; 0 equals no inhibition, 100 total inhibition; N = 5 (Table 5)
Method in brief: as §1

[3] = system: F508del-CFTR in BHK cells; assay: FMP functional F508del-CFTR correction assay; format: cell-based, hamster; conditions: 1 μM each, 24 h pretreatment, forskolin + genistein, BHK cells (Figure 2C)
Method in brief: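 BHK cells expressing F508del-CFTR were seeded at 25 000 cells per well and treated with test compound (1 μM) for 24 h, then washed with PBS. Cells were loaded with a voltage-sensitive oxonol-derived FLIPR dye plus quencher in low-chloride gluconate/HEPES buffer (pH 7.4) containing genistein (50 μM) for 5 min at room temperature. Forskolin (10 μM) was added, and the mean initial fluorescence rate (Vmax) was expressed as % of VX809 response.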

TANKYRASE1 = biological target: T4, TANKYRASE1 (Homo sapiens, UniProt O95271); assay: PARP enzymatic assay, TANKYRASE1; format: biochemical; conditions: 10 μM; 0 equals no inhibition, 100 total inhibition; N = 5 (Table 5)
T4 sequence (O95271 1-1327): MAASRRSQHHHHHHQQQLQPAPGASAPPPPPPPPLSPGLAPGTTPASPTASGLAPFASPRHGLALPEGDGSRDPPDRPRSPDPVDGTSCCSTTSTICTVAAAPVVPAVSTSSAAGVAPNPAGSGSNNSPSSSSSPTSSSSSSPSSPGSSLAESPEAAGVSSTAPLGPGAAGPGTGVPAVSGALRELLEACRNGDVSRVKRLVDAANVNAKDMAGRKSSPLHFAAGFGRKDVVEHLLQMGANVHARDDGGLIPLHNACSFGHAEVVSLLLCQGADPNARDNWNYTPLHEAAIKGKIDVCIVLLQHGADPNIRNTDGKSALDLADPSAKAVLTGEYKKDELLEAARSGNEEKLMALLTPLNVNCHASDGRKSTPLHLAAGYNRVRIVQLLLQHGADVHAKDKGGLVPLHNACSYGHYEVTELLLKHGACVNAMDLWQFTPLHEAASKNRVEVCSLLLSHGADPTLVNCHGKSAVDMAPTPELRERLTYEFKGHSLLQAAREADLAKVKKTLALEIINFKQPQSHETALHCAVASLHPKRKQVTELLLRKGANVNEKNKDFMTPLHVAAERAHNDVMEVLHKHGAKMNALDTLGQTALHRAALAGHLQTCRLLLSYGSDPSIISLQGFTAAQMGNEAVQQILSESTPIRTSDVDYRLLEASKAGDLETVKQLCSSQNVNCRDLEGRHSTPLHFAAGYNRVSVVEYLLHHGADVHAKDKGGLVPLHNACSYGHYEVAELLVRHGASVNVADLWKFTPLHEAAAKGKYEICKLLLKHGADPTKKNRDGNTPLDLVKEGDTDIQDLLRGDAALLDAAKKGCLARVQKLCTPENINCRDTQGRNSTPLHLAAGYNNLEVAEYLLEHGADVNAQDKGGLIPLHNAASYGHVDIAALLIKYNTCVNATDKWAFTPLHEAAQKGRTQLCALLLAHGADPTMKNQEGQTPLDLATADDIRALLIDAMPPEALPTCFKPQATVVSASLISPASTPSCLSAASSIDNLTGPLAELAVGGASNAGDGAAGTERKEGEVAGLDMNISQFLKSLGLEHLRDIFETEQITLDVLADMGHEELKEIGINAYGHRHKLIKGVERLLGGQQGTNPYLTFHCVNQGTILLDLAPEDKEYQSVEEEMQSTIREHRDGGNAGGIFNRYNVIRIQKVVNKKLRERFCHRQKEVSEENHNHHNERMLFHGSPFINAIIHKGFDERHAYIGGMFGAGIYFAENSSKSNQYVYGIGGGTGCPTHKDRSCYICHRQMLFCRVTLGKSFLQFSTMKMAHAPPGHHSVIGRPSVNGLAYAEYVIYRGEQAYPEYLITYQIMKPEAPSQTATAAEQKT
Method in brief: as §2

PARP4 = PARP4 (Homo sapiens, UniProt Q9UKK3); assay: PARP enzymatic assay, PARP4; format: biochemical; conditions: 10 μM; 0 equals no inhibition, 100 total inhibition; N = 5 (Table 5)
Method in brief: as §1

[4] = 1 μM each, BHK cells (Figure 2B)
[5] = 10 μM each, BHK cells (Figure 2A)

Chain of PARP1 (P09874 whole entry): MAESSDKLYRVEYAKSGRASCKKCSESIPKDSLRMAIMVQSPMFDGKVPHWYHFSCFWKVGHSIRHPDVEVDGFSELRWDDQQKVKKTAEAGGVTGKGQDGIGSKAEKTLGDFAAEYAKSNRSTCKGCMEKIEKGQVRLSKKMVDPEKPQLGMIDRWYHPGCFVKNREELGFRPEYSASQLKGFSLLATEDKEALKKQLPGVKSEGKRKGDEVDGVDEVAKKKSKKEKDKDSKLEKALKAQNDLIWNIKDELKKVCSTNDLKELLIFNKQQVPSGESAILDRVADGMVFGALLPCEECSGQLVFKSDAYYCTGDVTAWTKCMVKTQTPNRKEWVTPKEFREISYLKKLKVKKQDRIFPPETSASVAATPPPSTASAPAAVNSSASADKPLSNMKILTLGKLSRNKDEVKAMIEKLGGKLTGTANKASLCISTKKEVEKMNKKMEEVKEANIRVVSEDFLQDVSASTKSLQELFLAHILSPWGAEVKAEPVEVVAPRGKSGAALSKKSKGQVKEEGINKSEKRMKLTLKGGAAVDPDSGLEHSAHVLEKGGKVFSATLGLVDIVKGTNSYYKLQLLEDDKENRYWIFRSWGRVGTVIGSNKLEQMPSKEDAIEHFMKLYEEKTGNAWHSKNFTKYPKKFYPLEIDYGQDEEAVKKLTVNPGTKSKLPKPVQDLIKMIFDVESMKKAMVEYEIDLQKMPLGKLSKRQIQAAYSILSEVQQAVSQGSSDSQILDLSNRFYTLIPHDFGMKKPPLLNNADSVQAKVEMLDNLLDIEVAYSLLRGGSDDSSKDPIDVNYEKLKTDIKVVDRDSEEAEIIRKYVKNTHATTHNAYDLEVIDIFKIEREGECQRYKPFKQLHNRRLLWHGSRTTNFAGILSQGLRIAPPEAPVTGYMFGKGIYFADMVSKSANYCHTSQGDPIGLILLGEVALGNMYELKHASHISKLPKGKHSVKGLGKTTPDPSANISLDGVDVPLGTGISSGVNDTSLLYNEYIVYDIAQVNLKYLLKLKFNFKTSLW
Chain of PARP4 (Q9UKK3 whole entry, species assumed): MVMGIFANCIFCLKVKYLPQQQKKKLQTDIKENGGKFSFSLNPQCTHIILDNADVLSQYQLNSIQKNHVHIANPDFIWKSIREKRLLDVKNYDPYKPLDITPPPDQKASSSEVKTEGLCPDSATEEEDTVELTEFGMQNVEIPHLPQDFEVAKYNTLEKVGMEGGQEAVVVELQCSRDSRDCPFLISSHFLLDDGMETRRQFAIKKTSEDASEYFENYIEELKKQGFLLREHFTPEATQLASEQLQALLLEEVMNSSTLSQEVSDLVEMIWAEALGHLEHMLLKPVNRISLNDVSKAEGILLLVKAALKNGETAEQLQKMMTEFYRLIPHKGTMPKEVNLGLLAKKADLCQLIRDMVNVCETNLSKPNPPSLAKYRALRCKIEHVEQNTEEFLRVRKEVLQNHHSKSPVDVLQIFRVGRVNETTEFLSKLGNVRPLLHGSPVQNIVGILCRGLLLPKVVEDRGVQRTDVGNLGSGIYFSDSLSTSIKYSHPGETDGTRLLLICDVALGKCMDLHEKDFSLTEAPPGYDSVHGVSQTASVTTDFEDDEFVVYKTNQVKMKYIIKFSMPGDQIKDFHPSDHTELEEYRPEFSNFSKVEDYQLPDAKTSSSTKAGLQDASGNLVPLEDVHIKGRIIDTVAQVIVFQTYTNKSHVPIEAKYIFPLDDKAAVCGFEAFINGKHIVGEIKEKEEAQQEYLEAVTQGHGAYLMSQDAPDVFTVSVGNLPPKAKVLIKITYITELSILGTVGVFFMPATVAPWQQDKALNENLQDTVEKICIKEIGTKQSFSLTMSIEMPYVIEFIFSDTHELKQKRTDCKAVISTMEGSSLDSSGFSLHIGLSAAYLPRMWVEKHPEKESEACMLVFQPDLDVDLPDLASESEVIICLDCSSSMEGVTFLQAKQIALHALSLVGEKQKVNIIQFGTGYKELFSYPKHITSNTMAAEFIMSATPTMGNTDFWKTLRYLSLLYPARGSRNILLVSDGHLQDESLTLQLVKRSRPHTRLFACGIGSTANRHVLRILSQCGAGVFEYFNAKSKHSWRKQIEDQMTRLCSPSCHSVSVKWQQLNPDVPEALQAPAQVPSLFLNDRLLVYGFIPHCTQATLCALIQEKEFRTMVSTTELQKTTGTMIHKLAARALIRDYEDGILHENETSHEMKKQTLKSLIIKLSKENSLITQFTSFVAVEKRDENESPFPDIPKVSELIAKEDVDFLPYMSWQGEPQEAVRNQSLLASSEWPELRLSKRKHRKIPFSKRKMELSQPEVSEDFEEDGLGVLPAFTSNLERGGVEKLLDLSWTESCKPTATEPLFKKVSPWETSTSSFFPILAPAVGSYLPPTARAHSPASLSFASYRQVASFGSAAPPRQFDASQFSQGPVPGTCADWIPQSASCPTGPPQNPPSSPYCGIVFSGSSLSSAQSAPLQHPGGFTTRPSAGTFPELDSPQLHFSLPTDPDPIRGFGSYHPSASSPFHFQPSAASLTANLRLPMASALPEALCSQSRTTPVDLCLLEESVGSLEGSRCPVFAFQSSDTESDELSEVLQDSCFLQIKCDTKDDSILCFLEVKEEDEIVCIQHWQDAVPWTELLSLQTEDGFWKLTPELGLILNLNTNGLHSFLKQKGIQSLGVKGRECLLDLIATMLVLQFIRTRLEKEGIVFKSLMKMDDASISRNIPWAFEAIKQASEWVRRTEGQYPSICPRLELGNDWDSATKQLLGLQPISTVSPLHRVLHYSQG

| Compound | F508del-CFTR corrector activity (surface expression) in HTS assay [1, 4] | F508del-CFTR corrector activity (surface expression) in HTS assay [1, 5] | Inhibition of PARP3, mean (panel) (PARP3) | IC50 (PARP3) | IC50 (PARP1) | PARP16 inhibition at 1 μM (PARP16) | Selectivity: greater IC50 potency for PARP16 compared with PARP3 (PARP16) | IC50 (PARP16) | Inhibition of PARP2, mean (panel) (PARP2) | Inhibition of TAN2, mean (panel) (TANKYRASE 2) | EC50 in the F508del-CFTR trafficking screening assay [2] | PARP3 inhibition at 1 μM (PARP3) | Inhibition of PARP5, mean (panel) (PARP5) | Functional F508del-CFTR correction in FMP assay [3] | Selectivity: greater IC50 potency for PARP16 compared with PARP3 (PARP16; listed as Latonduine A (1)) | Inhibition of TAN1, mean (panel) (TANKYRASE1) | Inhibition of PARP4, mean (panel) (PARP4) | Increase in relative PARP3/PARP16 IC50 potency compared with latonduine A (1) (PARP3) | Selectivity: greater IC50 potency for PARP3 compared with PARP16 (PARP3; ratio of IC50 values, in vitro) |
| --- | --- | --- | --- | --- | --- | --- | --- | --- | --- | --- | --- | --- | --- | --- | --- | --- | --- | --- | --- |
| O=C1NCC(c2ccccn2)C(O)c2cc(Cl)c(Cl)cc21 (racemic) [compound 6, (±)-7,8-dichloro-5-hydroxy-4-(pyridin-2-yl)-2,3,4,5-tetrahydro-1H-benzo[c]azepin-1-one] | neither 5 or 6 alone shows corrector activity | neither compound 5 or 6 alone gives F508del-CFTR correction | 25.8 | 74.1 µM | 17.8 µM | 81% | 205 fold | 0.362 µM |  |  |  |  |  |  |  |  |  |  |  |
| latonduine A [compound 1] |  |  | 83.7 | 3.4 µM | 24.3 µM | 79% | 8 fold | 0.427 µM | 21.6 | 10.1 | low nanomolar | 37% | 9.9 | generates functional CFTR correction | ≈ 8 fold | 11.7 | 18.3 |  |  |
| O=C1NCC(c2ccccc2)C(O)c2ccccc21 (racemic) [compound 5, (±)-5-hydroxy-4-phenyl-2,3,4,5-tetrahydro-1H-benzo[c]azepin-1-one] | neither 5 or 6 alone shows corrector activity | neither compound 5 or 6 alone gives F508del-CFTR correction | 95.6 | 3.1 µM | 20.1 µM |  |  | 296 µM |  |  |  | 39% |  |  |  |  |  | 768 fold | 96 fold |
| Nc1nc2c(c(C(=O)O)n1)-c1c([nH]c(Br)c1Br)C(=O)NC2 [compound 2, latonduine B] |  |  |  |  |  |  |  |  |  |  | low nanomolar |  |  |  |  |  |  |  |  |

Reference: publication PMC7557227 (ACS Omega, 2020)
